The text below walks through data of ChEMBL document CHEMBL4321868, “Scaffold Simplification Strategy Leads to a Novel Generation of Dual Human Immunodeficiency Virus and Enterovirus-A71 Entry Inhibitors” (J Med Chem, 2020).

Data set [1] deals with Human immunodeficiency virus 2. Kind of data set: Antiviral activity against HIV-2 ROD infected in human MT4 cells assessed as reduction in virus-induced cytopathic effect preincubated for 30 mins followed by viral infection and measured after 5 days by MTS assay. The settings on record: Human immunodeficiency virus 2, ISOLATE ROD.
Data set [2] is described as follows: Cytotoxicity against human MT4 cells assessed as reduction in cell viability measured after 5 days by MTS/PES assay. In kind it is cell-based. Summed up: (§1)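 MT-4 cells (RPMI-1640, 10% FCS, 1% L-glutamine) pre-incubated 30 min at 37 °C with compound, then infected with HIV-1 NL4.3 or HIV-2 ROD according to stock TCID50. After 5 days, CPE scored microscopically and viability read by MTS/PES at A490 to derive EC50; cytotoxicity measured by MTS/PES at 5 days in the same cells. SI = CC50/EC50. Mean ± S.D. of at least 3 experiments.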

The test system of the next data set is Enterovirus A71. Description: Antiviral activity against Enterovirus A 71 BrCr infected in human RD cells assessed as reduction in virus-induced cytopathic effect preincubated for 1 day followed by viral infection and measured after 3 days by MTS/PMS method. The class given is functional, organism-based. The settings on record: strain BRCR. Summed up:
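RD cells seeded in 96-well plates; next day serial compound dilutions plus virus at low MOI added. Incubation at 37 °C, 5% CO₂ until full CPE in untreated infected controls (3 days). Viability read by MTS/PMS; EC50 as 50% inhibition of virus-induced death from dose-response curves. CC50 from uninfected treated cells in the same setup; SI = CC50/EC50.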

Data set [3] in a line: Selectivity index, ratio of CC50 for human MT4 cells to EC50 for HIV-1 NL4.3 infected in human MT4 cells.
Data set [4] has as its system Human immunodeficiency virus 1. Description: Antiviral activity against HIV1 NL4.3 infected in human MT4 cells assessed as reduction in virus-induced cytopathic effect preincubated for 30 mins followed by viral infection and measured after 5 days by MTS assay. The settings on record: Human immunodeficiency virus 1, NL4.3, MT4. In kind it is functional, organism-based.

Data set [5] can be described thus: Selectivity index, ratio of CC50 for human MT4 cells to EC50 for HIV1 NL4.3 infected in human MT4 cells. In kind it is toxicity, cell-based. The settings on record: read-out: Ratio CC50/EC50. The procedure, abridged:
as §1

Data set [6] is described as follows: Selectivity index, ratio of CC50 for human RD cells to EC50 for Enterovirus A71 BrCr infected in human RD cells. The settings on record: read-out: Ratio CC50/EC50. The class given is toxicity, cell-based. The procedure, abridged:
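RD cells seeded in 96-well plates; next day serial compound dilutions plus virus at low MOI added. Incubation at 37 °C, 5% CO₂ until full CPE in untreated infected controls (3 days). CC50 from uninfected treated cells in the same setup; SI = CC50/EC50.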

For the molecule `O=C(CCC(CCC(=O)NC(Cc1c(-c2ccc(C(F)(F)F)cc2)[nH]c2ccccc12)C(=O)O)(CCC(=O)NC(Cc1c(-c2ccc(C(F)(F)F)cc2)[nH]c2ccccc12)C(=O)O)[N+](=O)[O-])NC(Cc1c(-c2ccc(C(F)(F)F)cc2)[nH]c2ccccc12)C(=O)O` (stereo unspecified), the EC50 in data set [1] was 68 µM; with Enterovirus A71 it was above 78.9 µM; in data set [4], 26 µM. Moreover, the CC50 at 120 h in data set [2] is above 100 µM. Also, the selectivity ratio in data set [3] and in data set [5] was above 4 in each case.
Turning to `O=C(CCOCC(COCCC(=O)NC(Cc1cn(Cc2ccc(C(=O)O)cc2)c2ccccc12)C(=O)O)(COCCC(=O)NC(Cc1cn(Cc2ccc(C(=O)O)cc2)c2ccccc12)C(=O)O)COCCC(=O)NC(Cc1cn(Cc2ccc(C(=O)O)cc2)c2ccccc12)C(=O)O)NC(Cc1cn(Cc2ccc(C(=O)O)cc2)c2ccccc12)C(=O)O` (stereo unspecified), the values for the EC50 (in data set [1]; with Enterovirus A71; in data set [4]) were above 76 µM, above 19.5 µM and above 76 µM, respectively. Besides, the CC50 at 120 h in data set [2] stood at 76 µM.
Take `O=C(CCC(CCC(=O)NC(Cc1c(-c2ccc([N+](=O)[O-])cc2)[nH]c2ccccc12)C(=O)O)(CCC(=O)NC(Cc1c(-c2ccc([N+](=O)[O-])cc2)[nH]c2ccccc12)C(=O)O)[N+](=O)[O-])NC(Cc1c(-c2ccc([N+](=O)[O-])cc2)[nH]c2ccccc12)C(=O)O` (stereo unspecified): the EC50 in data set [1] was found to be 43 µM; with Enterovirus A71, 28.8 µM; in data set [4], 41 µM. Also, the CC50 at 120 h in data set [2] is above 100 µM. For the same molecule, the EC90 in the data set on Enterovirus A71 is 58.2 µM. Also, the selectivity ratio in data set [3] and in data set [5] was above 2 each time.
Take `COc1ccc(-c2[nH]c3ccccc3c2CC(NC(=O)CCC(CCC(=O)NC(Cc2c(-c3ccc(OC)cc3)[nH]c3ccccc23)C(=O)O)(CCC(=O)NC(Cc2c(-c3ccc(OC)cc3)[nH]c3ccccc23)C(=O)O)[N+](=O)[O-])C(=O)O)cc1` (stereo unspecified): the EC50 in data set [1] was above 9.3 µM; with Enterovirus A71, above 86.6 µM; in data set [4] it was above 9.3 µM. The CC50 at 120 h in data set [2] amounted to 9.3 µM.
As for `O=C(CCC(CCC(=O)NC(Cc1c(-c2ccc(Br)cc2)[nH]c2ccccc12)C(=O)O)(CCC(=O)NC(Cc1c(-c2ccc(Br)cc2)[nH]c2ccccc12)C(=O)O)[N+](=O)[O-])NC(Cc1c(-c2ccc(Br)cc2)[nH]c2ccccc12)C(=O)O` (stereo unspecified), the figures for the EC50 (in data set [1]; in the data set on Enterovirus A71; in data set [4]) were above 30 µM, 65.2 µM and above 30 µM, respectively. The half-maximal cytotoxic concentration (CC50) at 120 h in data set [2] worked out at 30 µM.
As to `O=C(CCC(CCC(=O)NC(Cc1c[nH]c2ccccc12)C(=O)O)(CCC(=O)NC(Cc1c[nH]c2ccccc12)C(=O)O)[N+](=O)[O-])NC(Cc1c[nH]c2ccccc12)C(=O)O` (stereo unspecified), the EC50 was above 100 µM in data set [1], above 120 µM with Enterovirus A71 and above 100 µM in data set [4]. Besides, the CC50 at 120 h in data set [2] is above 100 µM.
`O=C(CCOCC(COCCC(=O)NC(Cc1c(-c2ccc(C(=O)O)cc2)[nH]c2ccccc12)C(=O)O)(COCCC(=O)NC(Cc1c(-c2ccc(C(=O)O)cc2)[nH]c2ccccc12)C(=O)O)COCCC(=O)NC(Cc1c(-c2ccc(C(=O)O)cc2)[nH]c2ccccc12)C(=O)O)NC(Cc1c(-c2ccc(C(=O)O)cc2)[nH]c2ccccc12)C(=O)O` (stereo unspecified): the EC50 in data set [1] was 0.75 µM; in the data set with Enterovirus A71, 0.37 µM; in data set [4], 0.73 µM. In addition, the CC50 at 120 h in data set [2] is above 100 µM. The selectivity ratio in data set [6] is 161; in data set [3] it was above 137; in data set [5], above 137. In the data set with Enterovirus A71, the EC90 stood at 0.63 µM.
For the molecule `O=C(CCC(CCC(=O)NC(Cc1c(-c2ccc(C(=O)O)cc2)[nH]c2ccccc12)C(=O)O)(CCC(=O)NC(Cc1c(-c2ccc(C(=O)O)cc2)[nH]c2ccccc12)C(=O)O)[N+](=O)[O-])NC(Cc1c(-c2ccc(C(=O)O)cc2)[nH]c2ccccc12)C(=O)O` (stereo unspecified), the EC50 in data set [1] was above 71 µM; in the data set with Enterovirus A71, 12.2 µM; in data set [4] it was 2.4 µM. Also, in data set [2], the CC50 at 120 h was 71 µM. For the same molecule, the selectivity ratio in data set [3] and in data set [5] was 29.6 in each case.
With `O=C(CCOCC(COCCC(=O)NC(Cc1c[nH]c2ccccc12)C(=O)O)(COCCC(=O)NC(Cc1c[nH]c2ccccc12)C(=O)O)COCCC(=O)NC(Cc1c[nH]c2ccccc12)C(=O)O)NC(Cc1c[nH]c2ccccc12)C(=O)O` (stereo unspecified), the EC50 in data set [1] is above 250 µM; in the data set on Enterovirus A71, above 100 µM; in data set [4] it was above 250 µM. Further, the CC50 at 120 h in data set [2] was above 250 µM.
On to `O=C(CCC(CCC(=O)NC(Cc1c(-c2ccccc2F)[nH]c2ccccc12)C(=O)O)(CCC(=O)NC(Cc1c(-c2ccccc2F)[nH]c2ccccc12)C(=O)O)[N+](=O)[O-])NC(Cc1c(-c2ccccc2F)[nH]c2ccccc12)C(=O)O` (stereo unspecified), for which the EC50 in data set [1] was above 100 µM; with Enterovirus A71, above 89.4 µM; in data set [4], 35 µM. Also, the CC50 at 120 h in data set [2] is above 100 µM. For the same molecule, the selectivity ratio in data set [3] and in data set [5] was above 3 throughout.
Regarding `O=C(CCC(CCC(=O)NC(Cc1c(-c2ccccc2)[nH]c2ccccc12)C(=O)O)(CCC(=O)NC(Cc1c(-c2ccccc2)[nH]c2ccccc12)C(=O)O)[N+](=O)[O-])NC(Cc1c(-c2ccccc2)[nH]c2ccccc12)C(=O)O` (stereo unspecified), the EC50 was above 83 µM in data set [1], above 100 µM in the data set on Enterovirus A71 and 19 µM in data set [4]. In addition, the CC50 at 120 h in data set [2] was 83 µM. The selectivity ratio in data set [3] and in data set [5] was 4.4 in each case.
As to `O=C(CCC(CCC(=O)NC(Cc1cn(Cc2ccc(F)cc2)c2ccccc12)C(=O)O)(CCC(=O)NC(Cc1cn(Cc2ccc(F)cc2)c2ccccc12)C(=O)O)[N+](=O)[O-])NC(Cc1cn(Cc2ccc(F)cc2)c2ccccc12)C(=O)O` (stereo unspecified), the EC50 in data set [1] was 34 µM; in data set [4] it was 43 µM. Further, the CC50 at 120 h in data set [2] is above 100 µM. Besides, the selectivity ratio in data set [3] and in data set [5] was above 2.3 in each case.
For `O=C(CCC(CCC(=O)NC(Cc1c(-c2cccc(C(=O)O)c2)[nH]c2ccccc12)C(=O)O)(CCC(=O)NC(Cc1c(-c2cccc(C(=O)O)c2)[nH]c2ccccc12)C(=O)O)[N+](=O)[O-])NC(Cc1c(-c2cccc(C(=O)O)c2)[nH]c2ccccc12)C(=O)O` (stereo unspecified), the EC50 stood at 64 µM in data set [1], 0.99 µM in the data set on Enterovirus A71 and 16 µM in data set [4]. The CC50 at 120 h in data set [2] is above 100 µM. Besides, the selectivity ratio is above 73.4 in data set [6], above 6 in data set [3] and above 6 in data set [5]. Further, the EC90 in the data set with Enterovirus A71 worked out at 1.35 µM.
Take `CN[C@@H]1[C@H](O[C@@H]2OC[C@@H](O)[C@H](O)[C@H]2O)[C@@H](O)[C@H](O[C@H]2c3cc(C)c(C(=O)N[C@H](C)C(=O)O)c(O)c3-c3c(cc4c(c3O)C(=O)c3cc(OC)cc(O)c3C4=O)[C@@H]2O)O[C@@H]1C` [PRADIMICIN A]: the CC50 at 120 h in data set [2] was above 100 µM. The selectivity ratio in data set [3] and in data set [5] was above 30.3 in each case. The EC50 in data set [4] came out at 3.3 µM.
On to `O=C(CCC(CCC(=O)NC(Cc1cn(Cc2ccccc2)c2ccccc12)C(=O)O)(CCC(=O)NC(Cc1cn(Cc2ccccc2)c2ccccc12)C(=O)O)[N+](=O)[O-])NC(Cc1cn(Cc2ccccc2)c2ccccc12)C(=O)O` (stereo unspecified), for which the EC50 in data set [1] turned out to be 38 µM; in data set [4], 49 µM. The CC50 at 120 h in data set [2] is above 100 µM. In addition, the selectivity ratio in data set [3] and in data set [5] was above 2 each time.
On to `O=C(CCC(CCC(=O)NC(Cc1cn(Cc2ccc(C(=O)O)cc2)c2ccccc12)C(=O)O)(CCC(=O)NC(Cc1cn(Cc2ccc(C(=O)O)cc2)c2ccccc12)C(=O)O)[N+](=O)[O-])NC(Cc1cn(Cc2ccc(C(=O)O)cc2)c2ccccc12)C(=O)O` (stereo unspecified), for which the EC50 amounted to 47 µM in data set [1] and 41 µM in data set [4]. Further, the CC50 at 120 h in data set [2] was above 100 µM. Moreover, the selectivity ratio in data set [3] and in data set [5] was above 2.4 throughout.
